Reference: ChEMBL document CHEMBL4043131, “New prodrugs of two pyrimidine acyclic nucleoside phosphonates: Synthesis and antiviral activity” (Bioorg Med Chem, 2017)
pEC50: −log10 of the molar value. The source made the active and inactive calls. The calls are words filed in the database; no cut-off is given here.

What was measured:
[1] = Selectivity index, ratio of CC50 for HEL cells to EC50 for thymidine kinase-deficient ACV-resistant Herpes simplex virus 1 KOS infected in HEL cells; assay type: toxicity, cell-based; settings: human, read-out: Ratio CC50/EC50
How it was run: (§1)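 EC50 is the concentration halving cytopathicity in HEL cells infected with 100 CCID50 HSV. […] Cells were counted by Coulter counter, and CC50 was read from plots of cell number (% of untreated) versus concentration. SI = CC50/EC50.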

[2] = Selectivity index, ratio of CC50 for HEL cells to EC50 for wild type thymidine kinase-deficient Varicella-Zoster virus 07-1 infected in HEL cells; assay type: toxicity, cell-based; settings: human, read-out: Ratio CC50/EC50
Human alphaherpesvirus 1 [3] = assay: Antiviral activity against thymidine kinase-deficient ACV-resistant Herpes simplex virus 1 KOS infected in HEL cells assessed as inhibition of virus-induced cytopathic effect; assay type: functional, cell-based; settings: Human alphaherpesvirus 1, KOS
Human alphaherpesvirus 3 [4] = assay: Antiviral activity against wild type thymidine kinase expressing Varicella-Zoster virus Oka infected in HEL cells assessed as inhibition of virus-induced plaque formation; assay type: functional, cell-based; settings: Human alphaherpesvirus 3, Oka
How it was run: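 Confluent HEL cultures were inoculated with 20 PFU of VZV and incubated with varying compound concentrations. Plaques were counted once formation was complete in untreated infected controls.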

Influenza A virus = assay: Antiviral activity against Influenza A virus (H1N1) infected in HEL cells assessed as inhibition of virus-induced cytopathic effect; assay type: functional, cell-based
Human alphaherpesvirus 2 = assay: Antiviral activity against Herpes simplex virus 2 G infected in HEL cells assessed as inhibition of virus-induced cytopathic effect; assay type: functional, cell-based; settings: Human alphaherpesvirus 2, strain G
How it was run: (§2)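 Confluent cell monolayers were infected with 100 CCID50 of virus (1 CCID50 = dose infecting 50% of cultures) and incubated with varying compound concentrations. Cytopathicity was scored once complete in untreated infected controls.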

Influenza A virus H3N2 = assay: Antiviral activity against Influenza A virus H3N2 infected in HEL cells assessed as inhibition of virus-induced cytopathic effect; assay type: functional, cell-based
Influenza B virus = assay: Antiviral activity against influenza B virus infected in HEL cells assessed as inhibition of virus-induced cytopathic effect; assay type: functional, cell-based
[5] = Antiviral activity against Respiratory syncytial virus A strain long infected in human HeLA cells assessed as inhibition of virus-induced cytopathic effect; assay type: functional, cell-based; how it was run: as §2
Vaccinia virus = assay: Antiviral activity against Vaccinia virus Lederle infected in HEL cells assessed as inhibition of virus-induced cytopathic effect; assay type: functional, cell-based; settings: Orthopoxvirus vaccinia
Punta Toro virus = assay: Antiviral activity against Punta Toro virus infected in African green monkey Vero cells assessed as inhibition of virus-induced cytopathic effect; assay type: functional; how it was run: as §2
Human alphaherpesvirus 3 [6] = assay: Antiviral activity against wild type thymidine kinase-deficient Varicella-Zoster virus 07-1 infected in HEL cells assessed as inhibition of virus-induced plaque formation; assay type: functional, cell-based; settings: Human alphaherpesvirus 3, 07-1, HEL
How it was run: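 HEL fibroblast monolayers were infected with 20 PFU of VZV and kept with varying compound concentrations. Plaques were counted once formation was complete in untreated infected controls.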

Human alphaherpesvirus 1 [7] = assay: Antiviral activity against wild type Herpes simplex virus 1 KOS infected in HEL cells assessed as inhibition of virus-induced cytopathic effect; assay type: functional, cell-based; settings: Human alphaherpesvirus 1, KOS
Human betaherpesvirus 5 [8] = assay: Antiviral activity against Human cytomegalovirus Davis infected in HEL cells assessed as inhibition of virus-induced cytopathic effect; assay type: functional, cell-based; settings: Human betaherpesvirus 5, Davis; how it was run: as §2
[9] = Selectivity index, ratio of CC50 for HEL cells to EC50 for wild type thymidine kinase expressing Varicella-Zoster virus Oka infected in HEL cells; assay type: toxicity, cell-based; settings: human, read-out: Ratio CC50/EC50
[10] = tested on: Vesicular stomatitis virus; assay: Antiviral activity against Vesicular stomatitis virus infected in HEL cells assessed as inhibition of virus-induced cytopathic effect; assay type: functional, cell-based
[11] = Selectivity index, ratio of CC50 for HEL cells to EC50 for wild type Herpes simplex virus 1 KOS infected in HEL cells; assay type: toxicity, cell-based; settings: human, read-out: Ratio CC50/EC50; how it was run: as §1
[12] = tested on: Mammalian orthoreovirus 1; assay: Antiviral activity against Reovirus-1 infected in African green monkey Vero cells assessed as inhibition of virus-induced cytopathic effect; assay type: functional; how it was run: as §2
Human respirovirus 3 = assay: Antiviral activity against Parainfluenza virus 3 infected in African green monkey Vero cells assessed as inhibition of virus-induced cytopathic effect; assay type: functional; how it was run: as §2
[13] = Selectivity index, ratio of CC50 for HEL cells to EC50 for Herpes simplex virus 2 G infected in HEL cells; assay type: toxicity, cell-based; settings: human, read-out: Ratio CC50/EC50; how it was run: as §1
Sindbis virus = assay: Antiviral activity against Sindbis virus infected in African green monkey Vero cells assessed as inhibition of virus-induced cytopathic effect; assay type: functional; how it was run: as §2
Feline coronavirus = assay: Antiviral activity against Feline coronavirus infected in CRFK cells assessed as inhibition of virus-induced cytopathic effect; assay type: functional, cell-based
Coxsackievirus B4 = assay: Antiviral activity against Coxsackie virus B4 infected in human HeLA cells assessed as inhibition of virus-induced cytopathic effect; assay type: functional, cell-based; how it was run: as §2
Human betaherpesvirus 5 [14] = assay: Antiviral activity against Human cytomegalovirus AD169 infected in HEL cells assessed as inhibition of virus-induced cytopathic effect; assay type: functional, cell-based; settings: Human betaherpesvirus 5, AD169, HEL; how it was run: as §2
HEL = assay: Cytotoxicity against HEL cells assessed as reduction in cell growth after 3 days by coulter counter method; assay type: cell-based; settings: human, hel, 72 h
How it was run: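 HEL cells were seeded at 5 × 10³ cells/well and grown for 24 h, then given medium containing graded compound concentrations. After 3 days at 37 °C, cells were counted by Coulter counter.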

[15] = Selectivity index, ratio of CC50 for HEL cells to EC50 for Human cytomegalovirus AD169 infected in HEL cells; assay type: toxicity, cell-based; settings: read-out: Ratio CC50/EC50
[16] = Selectivity index, ratio of CC50 for HEL cells to EC50 for Human cytomegalovirus Davis infected in HEL cells; assay type: toxicity, cell-based; settings: read-out: Ratio CC50/EC50

| Structure (SMILES) | selectivity ratio [1] | pEC50 (Human alphaherpesvirus 1 [3]) | pEC50 (Human alphaherpesvirus 3 [4]) | Activity (Influenza A virus) | pEC50 (Human alphaherpesvirus 2) | Activity (Influenza A virus H3N2) | Activity (Influenza B virus) | Activity [5] | pEC50 (Vaccinia virus) | Activity (Punta Toro virus) | pEC50 (Human alphaherpesvirus 3 [6]) | pEC50 (Human alphaherpesvirus 1 [7]) | pEC50 (Human betaherpesvirus 5 [8]) | Activity [10] | Activity [12] | Activity (Human respirovirus 3) | Activity (Sindbis virus) | Activity (Feline coronavirus) | Activity (Coxsackievirus B4) | pEC50 (Human betaherpesvirus 5 [14]) | further results |
| --- | --- | --- | --- | --- | --- | --- | --- | --- | --- | --- | --- | --- | --- | --- | --- | --- | --- | --- | --- | --- | --- |
| Nc1cc(OCCOCP(=O)(O)O)nc(N)n1 | 1.72 to 4.5 | 4.27 | 5.68 | inactive | 4.70 | inactive | inactive | inactive | < 4.00 | inactive | 5.33 | 4.35 | < 4.00 | inactive | inactive | inactive | inactive | inactive | inactive | < 4.00 | selectivity ratio [2]: 19 to 44; selectivity ratio [9]: 19 to 44; selectivity ratio [11]: 1.72 to 4.5; selectivity ratio [13]: 1.72 to 4.5; CC50 (HEL): 90.3 µM |
| CC(C)(C)C(=O)OCOP(=O)(COCCn1cnc(N)nc1=O)OCOC(=O)C(C)(C)C | 37 to 63 | 6.14 | 6.19 | inactive | 5.90 | inactive | inactive | inactive | 3.82 | inactive | 5.88 | 6.08 | 6.01 | inactive | inactive | inactive | inactive | inactive | inactive | 5.49 | selectivity ratio [2]: 35 to 71; selectivity ratio [15]: 14 to 47; selectivity ratio [16]: 14 to 47; selectivity ratio [9]: 35 to 71; selectivity ratio [11]: 37 to 63; selectivity ratio [13]: 37 to 63; CC50 (HEL): 46 µM |
| CCOC(=O)[C@H](C)NP(=O)(COCCOc1cc(N)nc(N)n1)N[C@@H](C)C(=O)OCC | 4 to 15 | 5.20 | 6.25 | inactive | 5.46 | inactive | inactive | inactive | 3.80 | inactive | 5.77 | 5.41 | 4.77 | inactive | inactive | inactive | inactive | inactive | inactive | 4.55 | selectivity ratio [2]: 15 to 52; selectivity ratio [15]: ≤ 1; selectivity ratio [16]: ≤ 1; selectivity ratio [9]: 15 to 52; selectivity ratio [11]: 4 to 15; selectivity ratio [13]: 4 to 15; CC50 (HEL): 25.9 µM |
| CC(C)(C)C(=O)OCOP(=O)(O)COCCOc1cc(N)nc(N)n1 | – | 4.27 | 5.60 | inactive | 4.54 | inactive | inactive | inactive | < 4.00 | inactive | 5.23 | 4.40 | < 4.00 | inactive | inactive | inactive | inactive | inactive | inactive | < 4.00 | CC50 (HEL): ≥ 100 µM |
| CCCCCCCCCCCCCCCCNC(=O)[C@@H](N)Cc1ccc(OP(=O)(COCCn2cnc(N)nc2=O)Oc2ccc(C[C@H](N)C(=O)NCCCCCCCCCCCCCCCC)cc2)cc1 | 45 to 68 | 6.40 | 6.24 | inactive | 6.40 | inactive | inactive | inactive | < 4.00 | inactive | 6.54 | 6.22 | 6.32 | inactive | inactive | inactive | inactive | inactive | inactive | 5.67 | selectivity ratio [2]: 47 to 93; selectivity ratio [15]: 13 to 56; selectivity ratio [16]: 13 to 56; selectivity ratio [9]: 47 to 93; selectivity ratio [11]: 45 to 68; selectivity ratio [13]: 45 to 68 |
| CCCCCCCCCCCCCCCCCCOCCOP(=O)(O)COCCn1cnc(N)nc1=O | 226 to 528 | 6.70 | 6.49 | inactive | 6.82 | inactive | inactive | inactive | < 4.00 | inactive | 6.10 | 6.46 | 6.62 | inactive | inactive | inactive | inactive | inactive | inactive | 5.95 | selectivity ratio [2]: 100 to 248; selectivity ratio [15]: 71 to 330; selectivity ratio [16]: 71 to 330; selectivity ratio [9]: 100 to 248; selectivity ratio [11]: 226 to 528; selectivity ratio [13]: 226 to 528; CC50 (HEL): 79.2 µM |
